Assay results pooled from the literature.
Protocols differ between the studies behind these lines. ≈ marks a conversion by molar mass, not a printed value.
Organism: Pseudomonas aeruginosa
Effect on: microbial growth

SMILES | assay | test system | setting | MIC
COC(=O)c1cc(-c2cccc(NC(=S)Nc3ccccc3)c2)on1 | broth dilution | ATCC27853 | – | > 64 µg/mL
C[n+]1c(/C=C/c2ccc(O)cc2)cc(/C=C2\Sc3ccccc3N2CCCN2CCCC2)c2ccccc21.[I-] | broth dilution | ATCCBAA2108 | drug-resistant strain | > 64 µg/mL
CC1(C)S[C@@H]2[C@H](NC(=O)C(C(=O)O)c3ccccc3)C(=O)N2[C@H]1C(=O)O (stereo partly drawn) | – | – | – | 50 µg/mL (≈ 132 µM)
CC(=O)C1=C(O)C(CC(C)C)NC1=O (stereo not drawn) | – | PA01 | – | > 200 µg/mL
CCCCCCCCCCCC(=O)OC[C@H]1O[C@@H](n2cc(C)c(=O)[nH]c2=O)C[C@@H]1OC(=O)c1ccc(C(C)(C)C)cc1 | broth dilution | – | – | 8 µg/mL (≈ 13.7 µM)
C[n+]1c(/C=C/c2c[nH]c3ccccc23)cc(/C=C2\Sc3ccccc3N2CCCN2CCCC2)c2ccccc21.[I-] | broth dilution | ATCCBAA2108 | drug-resistant strain | 32 µg/mL
CC1(C)SC2C(NC(=O)C(NC(=O)C3=C(O)C(Cc4ccc([N+](=O)[O-])cc4)NC3=O)c3ccccc3)C(=O)N2C1C(=O)O (stereo not drawn) | – | – | – | 50 µg/mL (≈ 82 µM)
C[n+]1c(/C=C/c2c[nH]c3ccccc23)cc(/C=C2\Sc3ccccc3N2CCCN2CCOCC2)c2ccccc21.[I-] | broth dilution | ATCCBAA2108 | drug-resistant strain | > 64 µg/mL
CN[C@@H]1[C@H](O)[C@H](NC)[C@H]2O[C@@]3(O)C(=O)C[C@@H](C)O[C@H]3O[C@@H]2[C@H]1O | broth dilution | PAO1 | – | 100 µg/mL (≈ 301 µM)
CCOC(=O)c1nnn(-c2cccc(NC(=O)Nc3ccc(Cl)c(Cl)c3)c2)c1C | broth dilution | ATCC27853 | – | > 64 µg/mL
C[C@@H](O)[C@H]1C(=O)N2C(C(=O)O)=C(S[C@@H]3CN[C@H](C(=O)N(C)C)C3)[C@H](C)[C@H]12 | – | – | – | 2 µg/mL (≈ 5.22 µM)
COC(=O)c1cc(-c2cccc(NC(=S)Nc3ccc(OC)cc3)c2)on1 | broth dilution | ATCC27853 | – | > 64 µg/mL
CCCCCCC#Cc1cncc(-c2nnc(Sc3ccc([N+](=O)[O-])cc3[N+](=O)[O-])n2C)c1 | – | – | – | ≥ 20 µg/mL
CCCCCCNC(=S)Nc1cccc(-c2cc(C(=O)OC)no2)c1 | broth dilution | ATCC27853 | – | > 64 µg/mL
C[n+]1c(/C=C/c2ccc(O)cc2)cc(/C=C2\Sc3ccccc3N2CCCN2CCOCC2)c2ccccc21.[I-] | broth dilution | ATCCBAA2108 | drug-resistant strain | > 64 µg/mL
